pEC50, pIC50: −log10 of the molar value.
What was measured:
[1] = biological target: T1, Metabotropic glutamate receptor 1 (Homo sapiens, UniProt Q13255); assay: Negative allosteric modulation of human mGlu1 receptor in HEK293 cells assessed as potentiation of glutamate-induced calcium mobiliztion by Fluo-4AM dye based fluorescence analysis; assay type: functional, cell-based
Target sequence in this assay (Q13255 whole entry): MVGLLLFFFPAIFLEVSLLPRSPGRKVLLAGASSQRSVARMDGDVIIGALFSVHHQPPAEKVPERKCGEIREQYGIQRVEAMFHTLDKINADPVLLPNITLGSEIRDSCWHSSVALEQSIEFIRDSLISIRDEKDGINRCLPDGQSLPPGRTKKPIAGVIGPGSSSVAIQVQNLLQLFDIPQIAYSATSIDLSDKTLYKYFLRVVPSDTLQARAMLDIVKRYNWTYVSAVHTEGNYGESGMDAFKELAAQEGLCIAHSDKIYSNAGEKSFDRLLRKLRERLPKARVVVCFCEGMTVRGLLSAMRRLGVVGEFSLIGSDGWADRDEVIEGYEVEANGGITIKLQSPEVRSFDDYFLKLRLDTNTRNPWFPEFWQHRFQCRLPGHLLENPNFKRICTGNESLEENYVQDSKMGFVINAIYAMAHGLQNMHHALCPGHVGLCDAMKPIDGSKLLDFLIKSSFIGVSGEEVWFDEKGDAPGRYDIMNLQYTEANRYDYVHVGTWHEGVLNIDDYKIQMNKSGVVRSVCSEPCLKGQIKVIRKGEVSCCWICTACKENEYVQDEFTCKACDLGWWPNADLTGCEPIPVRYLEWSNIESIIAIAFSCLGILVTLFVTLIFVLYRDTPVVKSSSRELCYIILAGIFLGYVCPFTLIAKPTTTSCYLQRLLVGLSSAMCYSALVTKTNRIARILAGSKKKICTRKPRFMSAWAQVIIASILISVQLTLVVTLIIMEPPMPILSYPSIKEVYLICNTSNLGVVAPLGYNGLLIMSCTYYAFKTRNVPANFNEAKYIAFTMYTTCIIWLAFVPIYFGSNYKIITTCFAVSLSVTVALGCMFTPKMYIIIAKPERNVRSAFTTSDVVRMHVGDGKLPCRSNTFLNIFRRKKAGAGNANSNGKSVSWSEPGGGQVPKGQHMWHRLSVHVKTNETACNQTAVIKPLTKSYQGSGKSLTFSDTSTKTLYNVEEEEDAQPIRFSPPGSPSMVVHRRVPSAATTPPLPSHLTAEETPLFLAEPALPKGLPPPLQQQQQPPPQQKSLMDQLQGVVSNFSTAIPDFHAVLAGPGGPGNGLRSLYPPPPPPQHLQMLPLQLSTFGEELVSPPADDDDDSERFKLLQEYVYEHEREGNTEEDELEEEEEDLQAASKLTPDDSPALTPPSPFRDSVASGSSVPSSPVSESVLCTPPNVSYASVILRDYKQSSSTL

[2] = test system: Mus musculus; assay: Toxicity in C57BL/6 mouse assessed as seizure activity at 1 mg/kg, ip administered as single dose measured after 5 mins; assay type: organism-based; settings: in vivo
In short: (§1)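 Male C57Bl/6 mice (25−30 g) dosed ip in 10% Tween 80 at 10 mL/kg: the mGlu5 ago-PAM at 1 or 3 mg/kg, the mGlu1 PAMs at 100 mg/kg. Behaviour was monitored continuously for 3 h and scored on a modified Racine scale (0−5).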

[3] = test system: Mus musculus; assay: Toxicity in C57BL/6 mouse assessed as seizure activity at 1 or 3 mg/kg, ip administered as single dose measured after 5 mins; settings: in vivo
[4] = biological target: T1, Metabotropic glutamate receptor 1; assay: Positive allosteric modulation of human mGlu1 receptor in HEK293 cells assessed as potentiation of glutamate-induced calcium mobiliztion by Fluo-4AM dye based fluorescence analysis; assay type: functional, cell-based; settings: read-out: EC50
Target sequence in this assay (Q13255 whole entry): as above

[5] = biological target: Metabotropic glutamate receptor 1 (Rattus norvegicus, UniProt P23385); assay: Positive allosteric modulation of rat mGlu1 receptor assessed as potentiation of glutamate-induced calcium mobiliztion by cell based assay; assay type: functional
In short: (§2)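 Rat mGlu1 WT calcium mobilization concentration-response curves. EC50 and % Glu Max were derived from the curves.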

[6] = test system: Plasma; assay: Metabolic stability in human plasma; assay type: ADME, cell-free
In short: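 Compound incubated at 10 μM in rat or human plasma at 37 °C. Samples taken at 0 and 4 h were analysed by mass spectrometry for parent and metabolites.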

[7] = test system: Plasma; assay: Metabolic stability in rat plasma; assay type: ADME, cell-free
[8] = biological target: T2, Cytochrome P450 1A2 (Homo sapiens, UniProt P05177); assay: Inhibition of CYP1A2 in human liver microsomes by LC-MS/MS analysis; assay type: ADME
T2 sequence (P05177 whole entry): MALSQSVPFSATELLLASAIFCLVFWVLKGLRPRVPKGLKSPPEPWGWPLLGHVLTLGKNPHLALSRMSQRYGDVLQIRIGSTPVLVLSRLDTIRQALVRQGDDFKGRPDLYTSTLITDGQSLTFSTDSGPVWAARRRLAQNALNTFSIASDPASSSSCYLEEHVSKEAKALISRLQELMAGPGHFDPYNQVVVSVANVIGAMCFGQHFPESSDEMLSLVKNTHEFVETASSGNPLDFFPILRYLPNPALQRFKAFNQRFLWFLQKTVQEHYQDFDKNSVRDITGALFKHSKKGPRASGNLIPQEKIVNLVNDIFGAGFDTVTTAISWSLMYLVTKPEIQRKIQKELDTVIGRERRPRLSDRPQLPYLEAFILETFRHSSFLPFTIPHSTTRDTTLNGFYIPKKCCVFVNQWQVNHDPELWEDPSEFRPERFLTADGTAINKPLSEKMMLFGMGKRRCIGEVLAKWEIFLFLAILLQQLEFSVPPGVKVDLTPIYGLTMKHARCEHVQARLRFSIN

[9] = biological target: Cytochrome P450 2C9 (Homo sapiens, UniProt P11712); assay: Inhibition of CYP2C9 in human liver microsomes by LC-MS/MS analysis; assay type: ADME
[10] = biological target: Cytochrome P450 2D6 (Homo sapiens, UniProt P10635); assay: Inhibition of CYP2D6 in human liver microsomes by LC-MS/MS analysis; assay type: ADME
[11] = biological target: Cytochrome P450 3A4 (Homo sapiens, UniProt P08684); assay: Inhibition of CYP3A4 in human liver microsomes by LC-MS/MS analysis; assay type: ADME
[12] = Plasma concentration in Sprague-Dawley rat at 0.2 mg/kg, iv after 0.25 hrs by LC-MS/MS analysis
[13] = Drug concentration in Sprague-Dawley rat brain at 0.2 mg/kg, iv after 0.25 hrs by LC-MS/MS analysis; settings: read-out: Drug uptake
[14] = test system: Hippocampus; assay: Toxic epileptiform activity in C57BL/6 mouse CA3 region of hippocampus assessed as frequency of spike activity at 50 uM by electrophysiolgy method (reference value: 0.94 +/- 0.06 Hz); assay type: toxicity, tissue-based
In short: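 Mouse hippocampal slices with extracellular recording from the CA3 pyramidal cell body layer. Compound (10 μM) or DHPG (50 μM) was bath-applied, and the frequency of spontaneous spikes was compared with baseline. n = 6 per agent, paired t test.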

[15] = test system: Plasma; assay: Fraction unbound in human plasma; assay type: ADME, cell-free
[16] = test system: Plasma; assay: Fraction unbound in rat plasma; assay type: ADME, cell-free
[17] = test system: Mus musculus; assay: Toxicity in C57BL/6 mouse assessed as seizure activity at 100 mg/kg, ip administered as single dose measured for 3 hrs; assay type: organism-based; settings: in vivo; in short: as §1
[18] = Half life in Sprague-Dawley rat at 0.2 mg/kg, iv by LC-MS/MS analysis; settings: in vivo
[19] = Plasma clearance in Sprague-Dawley rat at 0.2 mg/kg, iv by LC-MS/MS analysis
[20] = Mean residence time in Sprague-Dawley rat at 0.2 mg/kg, iv by LC-MS/MS analysis; settings: in vivo
[21] = test system: Rattus norvegicus; assay: Volume of distribution at steady state in Sprague-Dawley rat at 0.2 mg/kg, iv by LC-MS/MS analysis; settings: in vivo
[22] = Ratio of drug level in brain to plasma of Sprague-Dawley rat at 0.2 mg/kg, iv after 0.25 hrs by LC-MS/MS analysis; settings: read-out: BPR
[23] = biological target: T1, Metabotropic glutamate receptor 1; assay: Positive allosteric modulation of human mGlu1 receptor in HEK293 cells assessed as potentiation of glutamate-induced calcium mobiliztion by Fluo-4AM dye based fluorescence analysis relative to glutamate; assay type: functional, cell-based
Target sequence in this assay (Q13255 19-1194 limits assumed): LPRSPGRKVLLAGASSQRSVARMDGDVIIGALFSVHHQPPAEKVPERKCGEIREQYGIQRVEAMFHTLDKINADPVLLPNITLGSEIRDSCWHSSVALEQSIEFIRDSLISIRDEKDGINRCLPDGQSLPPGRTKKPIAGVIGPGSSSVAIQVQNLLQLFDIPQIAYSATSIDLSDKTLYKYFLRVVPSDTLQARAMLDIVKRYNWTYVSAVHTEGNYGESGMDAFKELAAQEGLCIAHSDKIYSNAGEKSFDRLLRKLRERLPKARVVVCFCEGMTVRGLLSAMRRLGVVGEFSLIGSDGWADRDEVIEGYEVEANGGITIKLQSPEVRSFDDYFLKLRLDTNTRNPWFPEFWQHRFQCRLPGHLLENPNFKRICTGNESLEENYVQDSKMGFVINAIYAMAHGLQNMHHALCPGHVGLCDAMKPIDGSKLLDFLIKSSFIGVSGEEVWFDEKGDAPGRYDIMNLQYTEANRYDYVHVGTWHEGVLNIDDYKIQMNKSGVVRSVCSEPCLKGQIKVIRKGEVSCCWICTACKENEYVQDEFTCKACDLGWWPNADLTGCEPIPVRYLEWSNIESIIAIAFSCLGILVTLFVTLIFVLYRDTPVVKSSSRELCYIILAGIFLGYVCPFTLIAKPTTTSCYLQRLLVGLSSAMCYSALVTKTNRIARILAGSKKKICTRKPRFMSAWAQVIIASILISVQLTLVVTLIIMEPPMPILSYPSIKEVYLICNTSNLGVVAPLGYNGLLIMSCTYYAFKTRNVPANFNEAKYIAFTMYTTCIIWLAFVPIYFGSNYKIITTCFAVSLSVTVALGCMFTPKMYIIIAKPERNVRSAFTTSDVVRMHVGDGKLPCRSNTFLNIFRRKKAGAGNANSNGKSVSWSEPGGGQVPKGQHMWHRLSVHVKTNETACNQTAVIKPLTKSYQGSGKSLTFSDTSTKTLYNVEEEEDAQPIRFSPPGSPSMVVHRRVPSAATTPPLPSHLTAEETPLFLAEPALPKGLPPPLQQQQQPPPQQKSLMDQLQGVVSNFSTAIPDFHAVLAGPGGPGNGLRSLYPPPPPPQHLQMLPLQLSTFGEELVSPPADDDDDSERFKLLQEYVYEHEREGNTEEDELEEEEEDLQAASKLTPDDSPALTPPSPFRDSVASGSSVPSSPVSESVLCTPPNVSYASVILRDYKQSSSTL

[24] = biological target: T3, Metabotropic glutamate receptor 4 (Homo sapiens, UniProt Q14833); assay: Positive allosteric modulation of human mGlu4 receptor assessed as potentiation of glutamate-induced calcium mobiliztion by cell based assay; assay type: functional
[25] = biological target: Metabotropic glutamate receptor 1 (Rattus norvegicus) (UniProt P23385); assay: Positive allosteric modulation of rat mGlu1 receptor assessed as potentiation of glutamate-induced calcium mobiliztion by cell based assay relative to glutamate; assay type: functional; in short: as §2
[26] = biological target: T1, Metabotropic glutamate receptor 1; assay: Positive allosteric modulation of human mGlu1 receptor in HEK293 cells assessed as potentiation of glutamate-induced calcium mobiliztion at 10 uM by Fluo-4AM dye based fluorescence analysis; assay type: functional, cell-based
Target sequence in this assay (Q13255 19-1194 limits assumed): as above

[27] = biological target: T1, Metabotropic glutamate receptor 1; assay: Agonist activity at human mGlu1 receptor in HEK293 cells assessed as calcium mobilization at 10 uM by Fluo-4AM dye based fluorescence analysis; assay type: functional, cell-based
Target sequence in this assay (Q13255 19-1194 limits assumed): as above

[28] = biological target: Metabotropic glutamate receptor 2 (Homo sapiens) (UniProt Q14416); assay: Positive allosteric modulation of mGlu2 receptor (unknown origin) assessed as potentiation of glutamate-induced response by cell-based assay
In short: (§3)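 Selectivity counterscreen at the other mGlu subtypes using the standard fold-shift paradigm. Compound was tested at 10 μM against the glutamate concentration-response curve, and the shift of that curve was read.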

[29] = biological target: Metabotropic glutamate receptor 3 (Homo sapiens) (UniProt Q14832); assay: Positive allosteric modulation of mGlu3 receptor (unknown origin) assessed as potentiation of glutamate-induced response by cell-based assay; in short: as §3
[30] = biological target: Metabotropic glutamate receptor 5 (Homo sapiens) (UniProt P41594); assay: Positive allosteric modulation of mGlu5 receptor (unknown origin) assessed as potentiation of glutamate-induced response by cell-based assay; in short: as §3
[31] = biological target: Metabotropic glutamate receptor 6 (Homo sapiens) (UniProt O15303); assay: Positive allosteric modulation of mGlu6 receptor (unknown origin) assessed as potentiation of glutamate-induced response by cell-based assay; in short: as §3
[32] = biological target: Metabotropic glutamate receptor 7 (Homo sapiens) (UniProt Q14831); assay: Positive allosteric modulation of mGlu7 receptor (unknown origin) assessed as potentiation of glutamate-induced response by cell-based assay; in short: as §3
[33] = biological target: Metabotropic glutamate receptor 8 (Homo sapiens) (UniProt O00222); assay: Positive allosteric modulation of mGlu8 receptor (unknown origin) assessed as potentiation of glutamate-induced response by cell-based assay; in short: as §3
[34] = Intrinsic clearance in human liver microsomes at 1 uM by LC-MS/MS analysis; assay type: ADME; settings: read-out: CLH
[35] = test system: Plasma; assay: Drug metabolism in human plasma assessed as 5-chloro-2-(2-chloro-4-(3-methylfuran-2-carboxamido)phenylcarbamoyl)benzoic acid level at 10 uM after 4 hrs by mass spectrometry; assay type: ADME, cell-free
[36] = test system: Plasma; assay: Drug metabolism in human plasma assessed as 4-chloro-2-(2-chloro-4-(3-methylfuran-2-carboxamido)phenylcarbamoyl)benzoic acid level at 10 uM after 4 hrs by mass spectrometry; assay type: ADME, cell-free
[37] = test system: Plasma; assay: Drug metabolism in human plasma assessed as N-(4-amino-3-chlorophenyl)-3-methylfuran-2-carboxamide level at 10 uM after 4 hrs by mass spectrometry; assay type: ADME, cell-free
[38] = test system: Plasma; assay: Drug metabolism in rat plasma assessed as 4-chloro-2-(2-chloro-4-(3-methylfuran-2-carboxamido)phenylcarbamoyl)benzoic acid level at 10 uM after 4 hrs by mass spectrometry; assay type: ADME, cell-free
[39] = test system: Plasma; assay: Drug metabolism in rat plasma assessed as 5-chloro-2-(2-chloro-4-(3-methylfuran-2-carboxamido)phenylcarbamoyl)benzoic acid level at 10 uM after 4 hrs by mass spectrometry; assay type: ADME, cell-free
[40] = test system: Plasma; assay: Drug metabolism in rat plasma assessed as N-(4-amino-3-chlorophenyl)-3-methylfuran-2-carboxamide level at 10 uM after 4 hrs by mass spectrometry; assay type: ADME, cell-free
[41] = test system: Brain; assay: Drug concentration in C57BL/6 mouse brain at 100 mg/kg, ip administered as single dose; assay type: ADME, organism-based; settings: in vivo, read-out: Drug uptake
[42] = biological target: T3, Metabotropic glutamate receptor 4; assay: Positive allosteric modulation of human mGlu4 receptor assessed as potentiation of glutamate-induced calcium mobiliztion by cell based assay relative to PHCCC

Cytochrome P450 2D6, sequence (P10635 whole entry): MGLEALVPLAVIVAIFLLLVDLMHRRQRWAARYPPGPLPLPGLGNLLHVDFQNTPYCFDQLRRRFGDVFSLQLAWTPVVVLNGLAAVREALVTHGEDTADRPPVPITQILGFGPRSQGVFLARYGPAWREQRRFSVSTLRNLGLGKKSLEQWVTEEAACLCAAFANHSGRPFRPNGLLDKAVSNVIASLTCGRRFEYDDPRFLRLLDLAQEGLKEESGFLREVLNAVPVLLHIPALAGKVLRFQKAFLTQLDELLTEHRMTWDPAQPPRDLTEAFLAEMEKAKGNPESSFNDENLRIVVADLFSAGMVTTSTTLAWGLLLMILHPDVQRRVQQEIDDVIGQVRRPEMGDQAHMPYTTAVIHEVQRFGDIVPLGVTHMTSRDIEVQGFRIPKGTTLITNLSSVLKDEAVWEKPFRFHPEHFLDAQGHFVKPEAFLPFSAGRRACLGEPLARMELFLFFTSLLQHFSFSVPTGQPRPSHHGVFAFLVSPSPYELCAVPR
T3 sequence (Q14833 whole entry): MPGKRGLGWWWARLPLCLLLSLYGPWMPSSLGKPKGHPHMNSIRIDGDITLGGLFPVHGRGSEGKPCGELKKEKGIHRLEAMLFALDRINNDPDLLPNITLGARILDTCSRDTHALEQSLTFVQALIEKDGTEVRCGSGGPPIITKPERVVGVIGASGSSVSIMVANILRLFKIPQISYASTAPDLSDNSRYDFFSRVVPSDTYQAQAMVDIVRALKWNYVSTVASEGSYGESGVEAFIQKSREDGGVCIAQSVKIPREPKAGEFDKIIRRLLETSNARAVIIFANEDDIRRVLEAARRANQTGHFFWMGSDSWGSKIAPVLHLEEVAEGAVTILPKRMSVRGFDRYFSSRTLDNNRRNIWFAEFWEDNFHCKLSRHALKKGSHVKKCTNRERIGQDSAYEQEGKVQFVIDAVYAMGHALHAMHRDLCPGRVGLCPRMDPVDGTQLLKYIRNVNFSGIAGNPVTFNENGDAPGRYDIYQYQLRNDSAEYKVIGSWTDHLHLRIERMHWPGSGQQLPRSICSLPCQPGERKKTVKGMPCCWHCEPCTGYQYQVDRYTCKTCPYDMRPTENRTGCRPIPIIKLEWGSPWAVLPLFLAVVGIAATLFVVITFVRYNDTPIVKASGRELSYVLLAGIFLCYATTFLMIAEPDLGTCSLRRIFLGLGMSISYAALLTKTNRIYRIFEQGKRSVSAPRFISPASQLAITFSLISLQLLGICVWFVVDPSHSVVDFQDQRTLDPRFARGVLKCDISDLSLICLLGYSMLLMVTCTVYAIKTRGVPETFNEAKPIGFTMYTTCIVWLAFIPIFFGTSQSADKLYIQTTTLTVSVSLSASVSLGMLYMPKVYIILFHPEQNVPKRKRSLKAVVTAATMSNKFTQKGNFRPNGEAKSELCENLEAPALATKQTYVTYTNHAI
Cytochrome P450 3A4, sequence (P08684 whole entry): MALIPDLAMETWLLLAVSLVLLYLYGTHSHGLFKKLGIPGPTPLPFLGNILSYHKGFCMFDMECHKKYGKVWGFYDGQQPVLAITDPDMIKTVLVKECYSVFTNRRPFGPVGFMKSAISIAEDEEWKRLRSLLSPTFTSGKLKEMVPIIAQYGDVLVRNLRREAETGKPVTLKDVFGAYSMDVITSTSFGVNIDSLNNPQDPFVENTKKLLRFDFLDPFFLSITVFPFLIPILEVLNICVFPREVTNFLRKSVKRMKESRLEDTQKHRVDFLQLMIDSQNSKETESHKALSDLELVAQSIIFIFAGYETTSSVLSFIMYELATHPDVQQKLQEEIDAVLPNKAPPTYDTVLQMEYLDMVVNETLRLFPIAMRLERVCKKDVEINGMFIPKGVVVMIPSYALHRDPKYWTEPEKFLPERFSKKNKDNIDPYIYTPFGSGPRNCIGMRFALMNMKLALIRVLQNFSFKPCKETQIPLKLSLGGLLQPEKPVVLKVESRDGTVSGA
Cytochrome P450 2C9, sequence (P11712 whole entry): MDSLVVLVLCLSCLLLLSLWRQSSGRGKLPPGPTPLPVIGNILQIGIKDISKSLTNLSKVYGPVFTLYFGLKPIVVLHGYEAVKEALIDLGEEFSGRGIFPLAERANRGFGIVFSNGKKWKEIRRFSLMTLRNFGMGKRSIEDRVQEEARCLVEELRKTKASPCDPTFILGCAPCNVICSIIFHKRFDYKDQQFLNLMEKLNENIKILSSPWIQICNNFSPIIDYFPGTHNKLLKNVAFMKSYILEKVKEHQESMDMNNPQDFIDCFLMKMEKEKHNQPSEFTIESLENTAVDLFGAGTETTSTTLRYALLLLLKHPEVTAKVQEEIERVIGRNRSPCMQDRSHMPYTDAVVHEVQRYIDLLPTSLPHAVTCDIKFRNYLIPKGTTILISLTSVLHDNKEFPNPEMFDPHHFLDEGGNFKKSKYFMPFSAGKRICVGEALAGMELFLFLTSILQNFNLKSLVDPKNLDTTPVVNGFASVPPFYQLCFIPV

Structure (SMILES): CC1(C)C2C(=O)N(c3ccc(NC(=O)c4ccccn4)cc3Cl)C(=O)C21 (stereo not drawn)
- pIC50 [1]: 6.85

Structure (SMILES): C[C@@H](NC(=O)c1ccc(C#Cc2cccc(F)c2)cn1)C(C)(C)O
- Activity [2]: Toxic
- Activity [3]: Toxic

Structure (SMILES): O=C(Nc1ccc(N2C(=O)c3cccc(Cl)c3C2=O)c(Cl)c1)c1ncccc1Cl
- pEC50 ([4]; hek293): 6.41
- pEC50 [5]: 6.45
- Stability [6]: Unstable
- Stability [7]: Unstable
- pIC50 [8]: < 4.52
- pIC50 [9]: < 4.52
- pIC50 [10]: < 4.52
- pIC50 [11]: < 4.52
- concentration at 0.25 h [12]: 336 ng/mL
- concentration at 0.25 h [13]: 284 ng/mL

Structure (SMILES): N[C@H](C(=O)O)c1cc(O)cc(O)c1
- Activity [14]: 13.8 Hz

Structure (SMILES): O=C(Nc1nc(C(F)(F)F)co1)C1c2ccccc2Oc2ccccc21
- Fu [15]: 0.014
- Fu [16]: 0.003
- pIC50 [10]: < 4.52
- pIC50 [11]: < 4.52
- Activity [17]: Non-toxic
- half-life [18]: 54 min
- clearance [19]: 35 mL/min/kg
- MRT [20]: 50 min
- concentration at 0.25 h [12]: 276 ng/mL
- Vdss [21]: 1.34 L/kg
- concentration at 0.25 h [13]: 81 ng/mL
- Kp at 0.25 h [22]: 0.29

Structure (SMILES): Cc1ccoc1C(=O)Nc1ccc(N2C(=O)c3ccc(Cl)cc3C2=O)c(Cl)c1
- pEC50 [4]: 7.09
- %max [23]: 94%
- pEC50 ([24]; read-out: EC50): 5.65
- EC50 ([24]; read-out: pEC50 (converted)): 2.29 µM
- pEC50 [5]: 6.95
- %max [25]: 107%
- fold change (FC) [26]: 8.3
- Activity [27]: < 20%
- fold change (FC) [28]: 2
- fold change (FC) [29]: 2
- fold change (FC) [30]: 2
- fold change (FC) [31]: 2
- fold change (FC) [32]: 2
- fold change (FC) [33]: 2
- CLint scaled at 1 µM [34]: 2.9 mL/min/kg
- Stability [6]: Unstable
- Stability [7]: Unstable
- pIC50 [8]: < 4.52
- pIC50 [9]: < 4.52
- pIC50 [10]: < 4.52
- pIC50 [11]: < 4.52
- Drug metabolism [35]: metabolite_detected
- Drug metabolism [36]: metabolite_detected
- Drug metabolism [37]: metabolite_detected
- Drug metabolism [38]: metabolite_detected
- Drug metabolism [39]: metabolite_detected
- Drug metabolism [40]: metabolite_detected
- Activity [17]: Non-toxic
- concentration [41]: 1400 nM
- half-life [18]: 91.1 min
- clearance [19]: 33 mL/min/kg
- MRT [20]: 53.5 min
- concentration at 0.25 h [12]: 173 ng/mL
- Vdss [21]: 1.76 L/kg
- concentration at 0.25 h [13]: 108 ng/mL
- Kp at 0.25 h [22]: 0.63
- %max [42]: 89%

— ChEMBL document CHEMBL3627606, “Development of Novel, CNS Penetrant Positive Allosteric Modulators for the Metabotropic Glutamate Receptor Subtype 1 (mGlu1), Based on an N-(3-Chloro-4-(1,3-dioxoisoindolin-2-yl)phenyl)-3-methylfuran-2-carboxamide Scaffold, That Potentiate Wild Type and Mutant mGlu1 Receptors Found in …” (J Med Chem, 2015)
